Source: ChEMBL document CHEMBL3576822 (J Med Chem, 2015)
Active and inactive are the calls of the source. The rule behind the calls is not given here. Residues, ends and D or L forms follow the SMILES beside them.

How the values were obtained:
[1] = system: Mus musculus; test: Effect on body weight in diet-induced obese C57BL/6JRj mouse at 50 to 250 nM/kg, ip; format: functional, organism-based
Summary of the method: (§1)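 Freely fed diet-induced obese mice, saline control group; single acute dose, SC at 500 nM/kg or IP at 50, 100 or 250 nM/kg; cumulative food intake and body weight recorded.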

[2] = system: Mus musculus; test: Effect on food intake in diet-induced obese C57BL/6JRj mouse at 500 nM/kg, sc; format: functional, organism-based; summary of the method: as §1
[3] = system: Mus musculus; test: Effect on food intake in diet-induced obese C57BL/6JRj mouse at 50 to 250 nM/kg, ip; format: functional, organism-based; summary of the method: as §1
[4] = system: Mus musculus; test: Decrease in food intake in diet-induced obese C57BL/6JRj mouse at 0.25 nM/h, sc administered via osmotic minipumps daily for 14 days; format: functional, organism-based
[5] = system: Mus musculus; test: Effect on body weight in diet-induced obese C57BL/6JRj mouse at 500 nM/kg, sc; format: functional, organism-based; summary of the method: as §1
[6] = target: T1, Growth hormone secretagogue receptor type 1 (Homo sapiens, UniProt Q92847); test: Inverse agonist activity at human GHSR1a receptor expressed in COS-7 cells assessed as inositol phosphate accumulation after 2 hrs by anion exchange chromatography; format: functional, cell-based
[7] = target: T2, Neuropeptide Y receptor type 5 (Homo sapiens) (UniProt Q15761); test: Agonist activity at human neuropeptide Y Y5 receptor expressed in COS-7 cells cotransfected with chimeric Gi/q protein assessed as inositol phosphate accumulation at 1 uM after 2 hrs by anion exchange chromatography; format: functional, cell-based
T2 sequence (whole entry): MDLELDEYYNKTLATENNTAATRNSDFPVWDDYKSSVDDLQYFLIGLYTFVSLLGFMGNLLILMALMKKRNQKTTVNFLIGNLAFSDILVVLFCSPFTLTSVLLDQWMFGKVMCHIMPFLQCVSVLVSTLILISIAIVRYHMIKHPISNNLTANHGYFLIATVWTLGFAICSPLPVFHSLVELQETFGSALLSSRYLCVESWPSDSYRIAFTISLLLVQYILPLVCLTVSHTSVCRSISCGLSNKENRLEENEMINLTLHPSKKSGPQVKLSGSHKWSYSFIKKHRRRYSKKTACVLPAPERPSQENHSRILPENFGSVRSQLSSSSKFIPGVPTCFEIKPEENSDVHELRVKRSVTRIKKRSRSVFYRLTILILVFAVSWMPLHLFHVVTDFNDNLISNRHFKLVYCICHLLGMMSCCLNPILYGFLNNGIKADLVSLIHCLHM
Summary of the method: (§2)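 COS-7 cells stably co-expressing the corresponding human Y receptor plus a chimeric Gi/q protein; single high concentration tested in inositol phosphate accumulation; response as % of NPY response at each receptor; SEM over two biological replicates.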

[8] = target: T1, Growth hormone secretagogue receptor type 1; test: Displacement of [125I]ghrelin from human eYFP-fused ghrelin receptor expressed in COS7 cells after 75 mins by competitive receptor binding assay; format: cell-based, COS-7
[9] = target: Neuropeptide Y receptor type 4 (Homo sapiens) (UniProt P50391); test: Agonist activity at human neuropeptide Y Y4 receptor expressed in COS-7 cells cotransfected with chimeric Gi/q protein assessed as inositol phosphate accumulation at 1 uM after 2 hrs by anion exchange chromatography; format: functional, cell-based; summary of the method: as §2
[10] = target: T3, Neuropeptide Y receptor type 2 (Homo sapiens, UniProt P49146); test: Displacement of [125I]PYY from human neuropeptide Y Y2 receptor expressed in HEK293 cells cotransfected with eYFP fusion protein after 2 hrs by competitive receptor binding assay; format: cell-based
T3 sequence (P49146 whole entry): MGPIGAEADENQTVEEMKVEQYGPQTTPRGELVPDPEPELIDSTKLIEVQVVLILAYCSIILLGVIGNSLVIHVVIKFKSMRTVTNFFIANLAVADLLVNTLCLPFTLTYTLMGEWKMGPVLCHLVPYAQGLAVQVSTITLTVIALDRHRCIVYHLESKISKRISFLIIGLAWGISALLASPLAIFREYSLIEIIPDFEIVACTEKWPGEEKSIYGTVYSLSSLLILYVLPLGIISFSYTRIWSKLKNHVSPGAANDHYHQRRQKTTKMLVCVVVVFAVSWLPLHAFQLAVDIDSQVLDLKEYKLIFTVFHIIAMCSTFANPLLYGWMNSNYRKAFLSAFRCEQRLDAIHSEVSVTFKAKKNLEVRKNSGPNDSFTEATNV
Summary of the method: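 Competitive binding against 125I-PYY in HEK-293 cells stably expressing human Y2 receptor; concentration-response curves.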

[11] = target: T4, Neuropeptide Y receptor type 1 (Homo sapiens) (UniProt P25929); test: Agonist activity at human neuropeptide Y Y1 receptor expressed in COS-7 cells cotransfected with chimeric Gi/q protein assessed as inositol phosphate accumulation at 1 uM after 2 hrs by anion exchange chromatography; format: functional, cell-based; summary of the method: as §2
T4 sequence (whole entry): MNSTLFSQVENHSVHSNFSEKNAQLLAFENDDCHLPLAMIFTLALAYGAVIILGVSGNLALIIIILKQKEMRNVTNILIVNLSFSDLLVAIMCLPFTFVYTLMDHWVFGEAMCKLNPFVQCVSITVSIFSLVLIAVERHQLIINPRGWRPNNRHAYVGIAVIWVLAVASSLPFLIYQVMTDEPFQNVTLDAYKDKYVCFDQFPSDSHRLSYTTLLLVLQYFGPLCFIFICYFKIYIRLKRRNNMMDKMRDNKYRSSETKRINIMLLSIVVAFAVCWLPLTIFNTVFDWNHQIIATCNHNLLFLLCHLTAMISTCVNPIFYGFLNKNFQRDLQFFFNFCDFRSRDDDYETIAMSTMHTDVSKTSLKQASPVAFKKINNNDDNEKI

[12] = target: T3, Neuropeptide Y receptor type 2; test: Agonist activity at human neuropeptide Y Y2 receptor expressed in COS-7 cells cotransfected with chimeric Gi/q protein assessed as inositol phosphate accumulation after 2 hrs by anion exchange chromatography; format: functional, cell-based
Summary of the method: (§3)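 Inositol phosphate turnover in COS-7 cells stably co-expressing human Y2 receptor and chimeric Gi/q protein; concentration-response curves, responses as % of maximum Y2 activity; SEM over two biological replicates.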

[13] = target: T1, Growth hormone secretagogue receptor type 1; test: Inverse agonist activity at human GHSR1a receptor expressed in COS-7 cells assessed as inositol phosphate accumulation after 2 hrs by anion exchange chromatography relative to control; format: functional, cell-based
[14] = target: T5, Neuropeptide Y receptor type 2 (Homo sapiens) (UniProt P49146); test: Agonist activity at human neuropeptide Y Y2 receptor expressed in COS-7 cells cotransfected with chimeric Gi/q protein assessed as inositol phosphate accumulation after 2 hrs by anion exchange chromatography relative to control; format: functional, cell-based; summary of the method: as §3
T5 sequence (whole entry): T3 sequence (P49146 whole entry)

[15] = system: Mus musculus; test: Effect on food intake in diet-induced obese C57BL/6JRj mouse at 100 nM/kg, ip administered daily for 10 days; format: functional, organism-based
Summary of the method: (§4)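 Freely fed diet-induced obese mice randomized to groups, saline as control; daily IP injection at 100 nM/kg for 10 days; cumulative food intake and body weight tracked in parallel; drug-by-time interaction analysed by repeated-measures ANOVA.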

[16] = system: Mus musculus; test: Effect on body weight in diet-induced obese C57BL/6JRj mouse at 0.25 nM/h, sc administered via osmotic minipumps daily for 14 days; format: functional, organism-based
[17] = system: Mus musculus; test: Effect on body weight in diet-induced obese C57BL/6JRj mouse at 100 nM/kg, ip administered daily for 10 days; format: functional, organism-based; summary of the method: as §4

T1 sequence (Q92847 whole entry): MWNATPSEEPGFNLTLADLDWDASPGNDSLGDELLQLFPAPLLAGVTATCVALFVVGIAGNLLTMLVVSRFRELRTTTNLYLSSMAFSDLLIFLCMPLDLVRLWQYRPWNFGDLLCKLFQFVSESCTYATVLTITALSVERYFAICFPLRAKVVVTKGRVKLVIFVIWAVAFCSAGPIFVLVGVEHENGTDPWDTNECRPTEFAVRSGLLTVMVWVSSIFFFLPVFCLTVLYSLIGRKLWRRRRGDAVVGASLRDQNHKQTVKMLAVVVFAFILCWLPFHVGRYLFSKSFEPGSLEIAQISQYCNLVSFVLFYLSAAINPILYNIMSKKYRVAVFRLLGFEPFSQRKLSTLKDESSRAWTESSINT
Chain of Neuropeptide Y receptor type 4 (Homo sapiens) (P50391 whole entry, the tested form may be a part): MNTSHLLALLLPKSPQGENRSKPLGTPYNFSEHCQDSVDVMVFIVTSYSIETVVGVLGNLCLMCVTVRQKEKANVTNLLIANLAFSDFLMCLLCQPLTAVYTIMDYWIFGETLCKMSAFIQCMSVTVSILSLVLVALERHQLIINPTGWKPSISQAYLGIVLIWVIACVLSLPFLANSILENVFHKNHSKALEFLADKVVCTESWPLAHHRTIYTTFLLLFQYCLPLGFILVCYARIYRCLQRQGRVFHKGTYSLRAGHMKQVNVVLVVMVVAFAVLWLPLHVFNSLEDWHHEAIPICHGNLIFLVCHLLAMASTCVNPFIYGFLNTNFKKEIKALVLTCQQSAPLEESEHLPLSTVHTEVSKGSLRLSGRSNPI

| Structure (SMILES) | Activity [1] | Activity [2] | Activity [3] | inhibition [4] | Activity [5] | EC50 [6] [nM] | Efficacy [7] [%] | IC50 [8] [nM] | Efficacy [9] [%] | IC50 [10] [nM] | Efficacy [11] [%] | EC50 [12] [nM] | Efficacy [13] [%] | Efficacy [14] [%] | Activity [15] | Activity [16] | Activity [17] |
| --- | --- | --- | --- | --- | --- | --- | --- | --- | --- | --- | --- | --- | --- | --- | --- | --- | --- |
| CC(=O)N[C@@H](CC(C)C)C(=O)N[C@@H](CCCNC(=N)N)C(=O)N[C@@H](Cc1cnc[nH]1)C(=O)N[C@@H](Cc1ccc(O)cc1)C(=O)N[C@@H](CC(C)C)C(=O)N[C@@H](CC(N)=O)C(=O)N[C@@H](CC(C)C)C(=O)N[C@@H](CC(C)C)C(=O)N[C@H](C(=O)N[C@@H](CCCNC(=N)N)C(=O)N[C@@H](CCC(N)=O)C(=O)N[C@@H](CCCNC(=N)N)C(=O)N[C@@H](Cc1ccc(O)cc1)C(N)=O)[C@@H](C)O (Ac-LRHYLNLLTRQRY-NH2) | inactive | inactive | inactive | inactive | inactive | – | – | – | – | – | – | – | – | – | – | – | – |
| CC(=O)N[C@@H](CCCCNC(=O)CCNC(=O)[C@H](CCC(N)=O)NC(=O)[C@H](CC(C)C)NC(=O)[C@@H](Cc1c[nH]c2ccccc12)NC(=O)[C@H](Cc1ccccc1)NC(=O)[C@@H](Cc1cccc2ccccc12)NC(=O)[C@@H](N)CCCCN)C(=O)N[C@@H](CC(C)C)C(=O)N[C@@H](CCCNC(=N)N)C(=O)N[C@@H](Cc1cnc[nH]1)C(=O)N[C@@H](Cc1ccc(O)cc1)C(=O)N[C@@H](CC(C)C)C(=O)N[C@@H](CC(N)=O)C(=O)N[C@@H](CC(C)C)C(=O)N[C@@H](CC(C)C)C(=O)N[C@H](C(=O)N[C@@H](CCCNC(=N)N)C(=O)N[C@@H](CCC(N)=O)C(=O)N[C@@H](CCCNC(=N)N)C(=O)N[C@@H](Cc1ccc(O)cc1)C(N)=O)[C@@H](C)O | – | – | – | – | – | 99.9 | > 56 | 126 | 46 | 14.7 | > 66 | 1.7 | 88 | 86 | – | – | – |
| CC(=O)N[C@@H](CCCCNC(=O)CCCCCNC(=O)[C@H](CCC(N)=O)NC(=O)[C@H](CC(C)C)NC(=O)[C@@H](Cc1c[nH]c2ccccc12)NC(=O)[C@H](Cc1ccccc1)NC(=O)[C@@H](Cc1cccc2ccccc12)NC(=O)[C@@H](N)CCCCN)C(=O)N[C@@H](CC(C)C)C(=O)N[C@@H](CCCNC(=N)N)C(=O)N[C@@H](Cc1cnc[nH]1)C(=O)N[C@@H](Cc1ccc(O)cc1)C(=O)N[C@@H](CC(C)C)C(=O)N[C@@H](CC(N)=O)C(=O)N[C@@H](CC(C)C)C(=O)N[C@@H](CC(C)C)C(=O)N[C@H](C(=O)N[C@@H](CCCNC(=N)N)C(=O)N[C@@H](CCC(N)=O)C(=O)N[C@@H](CCCNC(=N)N)C(=O)N[C@@H](Cc1ccc(O)cc1)C(N)=O)[C@@H](C)O | – | – | – | – | – | 88.3 | > 56 | 78.2 | 35 | 9 | > 66 | 3.9 | 85 | 84 | – | – | – |
| CC(=O)NC(CNC(=O)CCC(=O)N[C@@H](CCCCN)C(=O)N[C@H](Cc1cccc2ccccc12)C(=O)N[C@@H](Cc1ccccc1)C(=O)N[C@H](Cc1c[nH]c2ccccc12)C(=O)N[C@@H](CC(C)C)C(=O)N[C@@H](CC(C)C)C(N)=O)C(=O)N[C@@H](CC(C)C)C(=O)N[C@@H](CCCNC(=N)N)C(=O)N[C@@H](Cc1cnc[nH]1)C(=O)N[C@@H](Cc1ccc(O)cc1)C(=O)N[C@@H](CC(C)C)C(=O)N[C@@H](CC(N)=O)C(=O)N[C@@H](CC(C)C)C(=O)N[C@@H](CC(C)C)C(=O)N[C@H](C(=O)N[C@@H](CCCNC(=N)N)C(=O)N[C@@H](CCC(N)=O)C(=O)N[C@@H](CCCNC(=N)N)C(=O)N[C@@H](Cc1ccc(O)cc1)C(N)=O)[C@@H](C)O (stereo not given in full) | inactive | inactive | inactive | Active | inactive | 41.7 | 33 | 97.1 | < 25 | 61.4 | < 25 | 3.2 | 82 | 84 | inactive | inactive | inactive |
